Test results: ChEMBL document CHEMBL1255404, “Spread of OXA-48-encoding plasmid in Turkey and beyond” (2010)
Values after ≈ are worked out from the molar mass of the structure shown.

What was measured:
Assay type in all cases: functional
Klebsiella pneumoniae [1] = test: Antimicrobial activity against Klebsiella pneumoniae isolate KpL expressing beta-lactamase OXA-48 by Etest method
Escherichia coli [2] = test: Antimicrobial activity against Escherichia coli isolate J53 harboring pI-1 containing beta-lactamase OXA-48 located within transposon Tn1999.2 by Etest method
Summary of the method: (§1)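 β-Lactam MICs read with Etest strips. Strains are E. coli J53 recipient and J53 transconjugants carrying OXA-48-positive plasmids recovered from clinical enterobacterial isolates.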

Escherichia coli [3] = test: Antimicrobial activity against Escherichia coli isolate J53 harboring pE containing beta-lactamase OXA-48 located within transposon Tn1999.2 by Etest method; summary of the method: as §1
Escherichia coli [4] = test: Antimicrobial activity against Escherichia coli isolate J53 harboring p6A containing beta-lactamase OXA-48 located within transposon Tn1999 by Etest method; summary of the method: as §1
Klebsiella pneumoniae [5] = test: Antimicrobial activity against Klebsiella pneumoniae isolate KpI-1 expressing beta-lactamase OXA-48 and CTX-M-15 by Etest method
Klebsiella pneumoniae [6] = test: Antimicrobial activity against Klebsiella pneumoniae isolate Kp11978 expressing beta-lactamase OXA-48, SHV-2a and TEM-1 by Etest method
Escherichia coli [7] = test: Antimicrobial activity against Escherichia coli isolate J53 harboring pEnc1 containing beta-lactamase OXA-48 located within transposon Tn1999 by Etest method; summary of the method: as §1
Citrobacter freundii = test: Antimicrobial activity against Citrobacter freundii isolate expressing beta-lactamase OXA-48 by Etest method
Escherichia coli [8] = test: Antimicrobial activity against Escherichia coli isolate J53 harboring pBb containing beta-lactamase OXA-48 located within transposon Tn1999.2 by Etest method; summary of the method: as §1
Escherichia coli [9] = test: Antimicrobial activity against Escherichia coli isolate J53 harboring p7A containing beta-lactamase OXA-48 located within transposon Tn1999 by Etest method; summary of the method: as §1
Klebsiella pneumoniae [10] = test: Antimicrobial activity against Klebsiella pneumoniae isolate Kp7A expressing beta-lactamase OXA-48 by Etest method
Summary of the method: (§2)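 MICs of β-lactams read from Etest strips. The test organisms are carbapenem-resistant, OXA-48-positive clinical Enterobacteriaceae isolates recovered from Turkey, Lebanon, Egypt, France and Belgium.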

Klebsiella pneumoniae [11] = test: Antimicrobial activity against Klebsiella pneumoniae isolate Kp4A expressing beta-lactamase OXA-48 and CTX-M-15 by Etest method
Klebsiella pneumoniae [12] = test: Antimicrobial activity against Klebsiella pneumoniae isolate Kp6A expressing beta-lactamase OXA-48 and TEM-150 by Etest method
Escherichia coli [13] = test: Antimicrobial activity against Escherichia coli isolate J53 by Etest method; summary of the method: as §1
Escherichia coli [14] = test: Antimicrobial activity against Escherichia coli isolate A expressing beta-lactamase OXA-48 and TEM-150 by Etest method
Escherichia coli [15] = test: Antimicrobial activity against Escherichia coli isolate J53 harboring pBEL containing beta-lactamase OXA-48 located within transposon Tn1999.2 by Etest method; summary of the method: as §1
Klebsiella pneumoniae [16] = test: Antimicrobial activity against Klebsiella pneumoniae isolate KpBIC expressing beta-lactamase OXA-48 by Etest method; summary of the method: as §2
Escherichia coli [17] = test: Antimicrobial activity against Escherichia coli isolate J53 harboring p5A containing beta-lactamase OXA-48 located within transposon Tn1999 by Etest method; summary of the method: as §1
Escherichia coli [18] = test: Antimicrobial activity against Escherichia coli isolate J53 harboring pCF containing beta-lactamase OXA-48 located within transposon Tn1999 by Etest method; summary of the method: as §1
Klebsiella pneumoniae [19] = test: Antimicrobial activity against Klebsiella pneumoniae isolate Kp3A expressing beta-lactamase OXA-48 by Etest method; summary of the method: as §2
Klebsiella pneumoniae [20] = test: Antimicrobial activity against Klebsiella pneumoniae isolate Kp5A expressing beta-lactamase OXA-48 and SHV-5 by Etest method
Klebsiella pneumoniae [21] = test: Antimicrobial activity against Klebsiella pneumoniae isolate KpB expressing OXA-48 and CTX-M-15 by Etest method
Escherichia coli [22] = test: Antimicrobial activity against Escherichia coli isolate J53 harboring p3A containing beta-lactamase OXA-48 located within transposon Tn1999 by Etest method; summary of the method: as §1
Klebsiella pneumoniae [23] = test: Antimicrobial activity against Klebsiella pneumoniae isolate KpE expressing beta-lactamase OXA-48 and CTX-M-15 by Etest method
Escherichia coli [24] = test: Antimicrobial activity against Escherichia coli isolate J53 harboring pI-2 containing beta-lactamase OXA-48 located within transposon Tn1999.2 by Etest method; summary of the method: as §1
Escherichia coli [25] = test: Antimicrobial activity against Escherichia coli isolate J53 harboring pL containing beta-lactamase OXA-48 located within transposon Tn1999.2 by Etest method; summary of the method: as §1
Providencia rettgeri = test: Antimicrobial activity against Providencia rettgeri isolate expressing beta-lactamase OXA-48 and TEM-101 by Etest method
Escherichia coli [26] = test: Antimicrobial activity against Escherichia coli isolate TOP10 harboring pPR containing beta-lactamase and TEM-101 by Etest method
Summary of the method: (§3)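 β-Lactam MICs read with Etest strips. Strains are E. coli TOP10 host and TOP10 transformants made with plasmid DNA extract when conjugation failed. Transformants were selected on LB agar with ticarcillin 50 μg/ml.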

Klebsiella pneumoniae [27] = test: Antimicrobial activity against Klebsiella pneumoniae isolate KpI-2 expressing beta-lactamase OXA-48 and CTX-M-15 by Etest method
Escherichia coli [28] = test: Antimicrobial activity against Escherichia coli isolate J53 harboring p4A containing beta-lactamase OXA-48 located within transposon Tn1999 by Etest method; summary of the method: as §1
Escherichia coli [29] = test: Antimicrobial activity against Escherichia coli isolate TOP10 by Etest method; summary of the method: as §3
Escherichia coli [30] = test: Antimicrobial activity against Escherichia coli isolate J53 harboring pEcA containing beta-lactamase OXA-48 located within transposon Tn1999.2 by Etest method; summary of the method: as §1
Escherichia coli [31] = test: Antimicrobial activity against Escherichia coli isolate J53 harboring pA-1 containing beta-lactamase OXA-48 located within transposon Tn1999 by Etest method; summary of the method: as §1
Enterobacter cloacae [32] = test: Antimicrobial activity against Enterobacter cloacae isolate 1 expressing beta-lactamase OXA-48 and SHV-5 by Etest method
Escherichia coli [33] = test: Antimicrobial activity against Escherichia coli isolate TOP10 harboring pBIC containing beta-lactamase OXA-48 located within transposon Tn1999.2 by Etest method; summary of the method: as §3
Enterobacter cloacae [34] = test: Antimicrobial activity against Enterobacter cloacae isolate 2 expressing beta-lactamase OXA-48 and SHV-5 by Etest method
Klebsiella pneumoniae [35] = test: Antimicrobial activity against Klebsiella pneumoniae isolate KpBEL expressing beta-lactamase OXA-48 by Etest method; summary of the method: as §2
Escherichia coli [36] = test: Antimicrobial activity against Escherichia coli isolate J53 harboring pEnc2 containing beta-lactamase OXA-48 located within transposon Tn1999 by Etest method; summary of the method: as §1

Structure (SMILES)	MIC (Klebsiella pneumoniae [1])	MIC (Escherichia coli [2])	MIC (Escherichia coli [3])	MIC (Escherichia coli [4])	MIC (Klebsiella pneumoniae [5])	MIC (Klebsiella pneumoniae [6])	MIC (Escherichia coli [7])	MIC (Citrobacter freundii)	MIC (Escherichia coli [8])	MIC (Escherichia coli [9])	MIC (Klebsiella pneumoniae [10])	MIC (Klebsiella pneumoniae [11])	MIC (Klebsiella pneumoniae [12])	MIC (Escherichia coli [13])	MIC (Escherichia coli [14])	MIC (Escherichia coli [15])	MIC (Klebsiella pneumoniae [16])	MIC (Escherichia coli [17])	MIC (Escherichia coli [18])	MIC (Klebsiella pneumoniae [19])	other results
CO[C@@]1(NC(=O)Cc2cccs2)C(=O)N2C(C(=O)O)=C(COC(N)=O)CS[C@@H]21 [CEFOXITIN]	8 µg/mL (≈ 18.7 µM)	2 µg/mL (≈ 4.68 µM)	2 µg/mL (≈ 4.68 µM)	2 µg/mL (≈ 4.68 µM)	128 µg/mL (≈ 299 µM)	128 µg/mL (≈ 299 µM)	2 µg/mL (≈ 4.68 µM)	128 µg/mL (≈ 299 µM)	4 µg/mL (≈ 9.36 µM)	2 µg/mL (≈ 4.68 µM)	128 µg/mL (≈ 299 µM)	128 µg/mL (≈ 299 µM)	128 µg/mL (≈ 299 µM)	2 µg/mL (≈ 4.68 µM)	128 µg/mL (≈ 299 µM)	2 µg/mL (≈ 4.68 µM)	128 µg/mL (≈ 299 µM)	2 µg/mL (≈ 4.68 µM)	2 µg/mL (≈ 4.68 µM)	2 µg/mL (≈ 4.68 µM)	MIC (Klebsiella pneumoniae [20]): 128 µg/mL (≈ 299 µM); MIC (Klebsiella pneumoniae [21]): 128 µg/mL (≈ 299 µM); MIC (Escherichia coli [22]): 2 µg/mL (≈ 4.68 µM); MIC (Klebsiella pneumoniae [23]): 128 µg/mL (≈ 299 µM); MIC (Escherichia coli [24]): 2 µg/mL (≈ 4.68 µM); MIC (Escherichia coli [25]): 2 µg/mL (≈ 4.68 µM); MIC (Providencia rettgeri): 128 µg/mL (≈ 299 µM); MIC (Escherichia coli [26]): 4 µg/mL (≈ 9.36 µM); MIC (Klebsiella pneumoniae [27]): 128 µg/mL (≈ 299 µM); MIC (Escherichia coli [28]): 2 µg/mL (≈ 4.68 µM); MIC (Escherichia coli [29]): 4 µg/mL (≈ 9.36 µM); MIC (Escherichia coli [30]): 2 µg/mL (≈ 4.68 µM); MIC (Escherichia coli [31]): 2 µg/mL (≈ 4.68 µM); MIC (Enterobacter cloacae [32]): > 512 µg/mL; MIC (Escherichia coli [33]): 2 µg/mL (≈ 4.68 µM); MIC (Enterobacter cloacae [34]): 512 µg/mL (≈ 1200 µM); MIC (Klebsiella pneumoniae [35]): 2 µg/mL (≈ 4.68 µM); MIC (Escherichia coli [36]): 2 µg/mL (≈ 4.68 µM)
CO/N=C(\C(=O)N[C@@H]1C(=O)N2C(C(=O)O)=C(COC(C)=O)CS[C@H]12)c1csc(N)n1 [CEFOTAXIME]	1.5 µg/mL (≈ 3.29 µM)	0.12 µg/mL (≈ 0.263 µM)	0.12 µg/mL (≈ 0.263 µM)	0.12 µg/mL (≈ 0.263 µM)	64 µg/mL (≈ 141 µM)	64 µg/mL (≈ 141 µM)	0.25 µg/mL (≈ 0.549 µM)	64 µg/mL (≈ 141 µM)	0.5 µg/mL (≈ 1.1 µM)	0.5 µg/mL (≈ 1.1 µM)	0.5 µg/mL (≈ 1.1 µM)	64 µg/mL (≈ 141 µM)	64 µg/mL (≈ 141 µM)	0.06 µg/mL (≈ 0.132 µM)	64 µg/mL (≈ 141 µM)	0.12 µg/mL (≈ 0.263 µM)	0.5 µg/mL (≈ 1.1 µM)	0.12 µg/mL (≈ 0.263 µM)	0.12 µg/mL (≈ 0.263 µM)	1 µg/mL (≈ 2.2 µM)	MIC (Klebsiella pneumoniae [20]): 64 µg/mL (≈ 141 µM); MIC (Klebsiella pneumoniae [21]): > 512 µg/mL; MIC (Escherichia coli [22]): 0.5 µg/mL (≈ 1.1 µM); MIC (Klebsiella pneumoniae [23]): 64 µg/mL (≈ 141 µM); MIC (Escherichia coli [24]): 0.12 µg/mL (≈ 0.263 µM); MIC (Escherichia coli [25]): 0.25 µg/mL (≈ 0.549 µM); MIC (Providencia rettgeri): 64 µg/mL (≈ 141 µM); MIC (Escherichia coli [26]): 32 µg/mL (≈ 70.3 µM); MIC (Klebsiella pneumoniae [27]): 64 µg/mL (≈ 141 µM); MIC (Escherichia coli [28]): 0.12 µg/mL (≈ 0.263 µM); MIC (Escherichia coli [29]): 0.06 µg/mL (≈ 0.132 µM); MIC (Escherichia coli [30]): 0.12 µg/mL (≈ 0.263 µM); MIC (Escherichia coli [31]): 0.06 µg/mL (≈ 0.132 µM); MIC (Enterobacter cloacae [32]): > 512 µg/mL; MIC (Escherichia coli [33]): 0.5 µg/mL (≈ 1.1 µM); MIC (Enterobacter cloacae [34]): 512 µg/mL (≈ 1120 µM); MIC (Klebsiella pneumoniae [35]): 0.12 µg/mL (≈ 0.263 µM); MIC (Escherichia coli [36]): 0.25 µg/mL (≈ 0.549 µM)
